Consider 18 compounds from ChEMBL document CHEMBL1121387, “Analgesic narcotic antagonists. 1. 8 beta-Alkyl-, 8 beta-acyl-, and 8 beta-(tertiary alcohol)dihydrocodeinones and -dihydromorphinones” (1980).

Molecules are shown by their SMILES.

The subject of one test is Rattus norvegicus. The experiment in a line: Analgesic activity measured by rat tail flick assay following s.c. administration. It is filed as functional. Also noted: unit not given here. An outline of the steps: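 Male albino rats (100–120 g). Two control reaction times are taken 30 min apart before dosing. For agonist activity, test drug is given subcutaneously with no morphine, and tail-flick reaction time is retested 20 min postdrug. Activity is judged against control groups. ED50 values with 95% confidence limits are obtained by Litchfield–Wilcoxon.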

The test system of another test is Mus musculus. The experiment in a line: Analgesic activity was measured by acetic acid writhing test in mouse by giving subcutaneous injection. The arrangement: unit not given here. It is filed as functional. An outline of the steps: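 Male albino Charles River mice (18–22 g), five per dose, at least three doses per ED50. Salts are given in distilled water; free bases are dissolved with dilute HCl and then diluted with water. Drug is given s.c. 15 min before i.p. 0.5% HOAc (0.4 mL). Writhes are counted for 20 min, starting 5 min post-HOAc, and compared with controls. ED50 with 95% confidence limits by Litchfield–Wilcoxon.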

Consider `C=C[C@H]1CC(=O)[C@@H]2Oc3c(OC)ccc4c3C23CCN(C)C(C4)C13` (stereo partly specified), for which the ED50 in the test with Rattus norvegicus stood at 130; in the test with Mus musculus, 13.8. In the case of `CCC[C@@H]1CC(=O)[C@@H]2Oc3c(OC)ccc4c3C23CCN(C)C(C4)C13` (stereo partly specified), the ED50 with Rattus norvegicus and in the test with Mus musculus was >25 throughout.

As for `COc1ccc2c3c1O[C@H]1C(=O)C[C@H](C4CC4)C4C(C2)N(C)CCC341` (stereo partly specified), the ED50 in the test on Rattus norvegicus is reported as >25; with Mus musculus it was 42.

As to `COc1ccc2c3c1O[C@H]1C(=O)C[C@H](c4ccccc4)C4C(C2)N(C)CCC341` (stereo partly specified), the ED50 with Mus musculus was >50. Turning to `CC[C@H]1CC(=O)[C@@H]2Oc3c(OC)ccc4c3C23CCN(C)C(C4)C13` (stereo partly specified), the values for the ED50 with Rattus norvegicus and in the test on Mus musculus were 20.3 and 1.8, respectively. As for `CC[C@@H]1CC(=O)[C@@H]2Oc3c(OC)ccc4c3C23CCN(C)C(C4)C13` (stereo partly specified), the values for the ED50 in the test with Rattus norvegicus and in the test with Mus musculus were >30 and 3, respectively. As to `C=C(C)[C@H]1CC(=O)[C@@H]2Oc3c(OC)ccc4c3C23CCN(C)C(C4)C13` (stereo partly specified), the ED50 in the test on Mus musculus is >50. For the compound `COc1ccc2c3c1O[C@H]1C(=O)C[C@@H](C)C4C(C2)N(C)CCC341` (stereo partly specified), the ED50 with Rattus norvegicus was 3.8; in the test on Mus musculus it was 2. Regarding `CC[C@H]1CC(=O)[C@@H]2Oc3c(O)ccc4c3C23CCN(C)C(C4)C13` (stereo partly specified), the ED50 came to 1.12 in the test with Rattus norvegicus and 0.41 with Mus musculus. For `COc1ccc2c3c1O[C@H]1C(=O)C[C@H](C)C4C(C2)N(C)CCC341` (stereo partly specified), the ED50 in the test on Rattus norvegicus is listed as 10.2; in the test on Mus musculus it was 4.9. On the same counts, the results for `COc1ccc2c3c1O[C@H]1C(=O)C[C@H](C(C)C)C4C(C2)N(C)CCC341` (stereo partly specified) are >55 and 21.7. As to `CCCC[C@H]1CC(=O)[C@@H]2Oc3c(OC)ccc4c3C23CCN(C)C(C4)C13` (stereo partly specified), the ED50 with Rattus norvegicus is reported as >50; in the test with Mus musculus, 27. On the same counts, the results for `CCCCCCCC[C@H]1CC(=O)[C@@H]2Oc3c(OC)ccc4c3C23CCN(C)C(C4)C13` (stereo partly specified) are >50 and 25.9.

On to `COc1ccc2c3c1O[C@H]1C(=O)C[C@H](C(C)(C)C)C4C(C2)N(C)CCC341` (stereo partly specified), for which the ED50 with Rattus norvegicus was >25; with Mus musculus, 17.6. Compound `CCC[C@H]1CC(=O)[C@@H]2Oc3c(OC)ccc4c3C23CCN(C)C(C4)C13` (stereo partly specified) registered an ED50 in the test on Mus musculus of 17.5. In the case of `C[C@H]1CC(=O)[C@@H]2Oc3c(O)ccc4c3C23CCN(C)C(C4)C13` (stereo partly specified), the figures for the ED50 with Rattus norvegicus and with Mus musculus were 1.6 and 0.24, respectively.

`CCC(C)[C@H]1CC(=O)C2Oc3c(OC)ccc4c3C23CCN(C)C(C4)C13` (single isomer, unassigned; form 1): the ED50 in the test on Mus musculus is listed as >25.

Compound `CCC(C)[C@H]1CC(=O)C2Oc3c(OC)ccc4c3C23CCN(C)C(C4)C13` (single isomer, unassigned; form 2) yielded an ED50 with Mus musculus of 14.1.
